Assay outcomes (PubChem)
ARFGAP1 inh = rat ARFGAP1 inhibition; Q62848; Arfgap1-stimulated ARF1 GTP hydrolysis, GDP FP detection; inhibition, % at 16.5 µM; 0.26% of 360,000 active; AID 651572;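 active = inhibition above a per-plate limit, mean inhibition of low control wells plus 3 SD, cut at about 25% in these data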;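 note: 0% = DMSO wells with enzyme and 100% = wells lacking Arfgap1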
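Material – truncated rat Arfgap1 GAP domain · Buffer or medium – HEPES-based buffer, pH 7.5 · Reagent – human ARF1(Δ1-17)-GTP substrate · Dosing – 16.5 µM single point, 1.26% DMSO · Schedule – GTP hydrolysis reaction 2 h at 25 °C · Technique – GDP detection by fluorescence polarization · Benchmarks – No-Arfgap1 wells (100%) versus DMSO full-reaction wells (0%) · Repeats – single replicate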
PAFAH1B3 inh = blocks human PAF acetylhydrolase 1B catalytic subunit 3; recombinant PAFAH1B3, FP-rhodamine probe, fluorescence polarization; Q15102; AID 492972; inhibition, % at 3.39 µM; 0.28% of 340,000 active;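 active = inhibition above the screen-wide average of all tested compounds plus 3 SD, cut at about 25% in these data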;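 note: 0% = enzyme with DMSO only and 100% = wells lacking PAFAH1B3 protein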
Target sequence (Q15102 whole entry, looked up): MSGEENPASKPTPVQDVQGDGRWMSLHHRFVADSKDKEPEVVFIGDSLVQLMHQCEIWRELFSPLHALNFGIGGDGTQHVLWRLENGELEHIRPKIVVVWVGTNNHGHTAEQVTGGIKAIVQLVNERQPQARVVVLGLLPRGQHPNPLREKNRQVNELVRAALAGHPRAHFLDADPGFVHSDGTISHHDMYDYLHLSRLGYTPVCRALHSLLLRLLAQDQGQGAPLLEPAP
pPAFAH inh = inhibitors of human plasma PAF acetylhydrolase (pPAFAH). 1.5% of 330,000 active. recombinant pPAFAH, FP-rhodamine probe fluorescence polarization. inhibition, % at 3.39 µM. Q13093;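 active = inhibition above the mean inhibition across the screen plus 3 SD, cut at about 25% in these data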;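 note: inhibitors block binding of the rhodamine activity-based probe so polarization drops; 0% = enzyme with DMSO and 100% = wells lacking pPAFAH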
Target sequence (Q13093 whole entry, looked up): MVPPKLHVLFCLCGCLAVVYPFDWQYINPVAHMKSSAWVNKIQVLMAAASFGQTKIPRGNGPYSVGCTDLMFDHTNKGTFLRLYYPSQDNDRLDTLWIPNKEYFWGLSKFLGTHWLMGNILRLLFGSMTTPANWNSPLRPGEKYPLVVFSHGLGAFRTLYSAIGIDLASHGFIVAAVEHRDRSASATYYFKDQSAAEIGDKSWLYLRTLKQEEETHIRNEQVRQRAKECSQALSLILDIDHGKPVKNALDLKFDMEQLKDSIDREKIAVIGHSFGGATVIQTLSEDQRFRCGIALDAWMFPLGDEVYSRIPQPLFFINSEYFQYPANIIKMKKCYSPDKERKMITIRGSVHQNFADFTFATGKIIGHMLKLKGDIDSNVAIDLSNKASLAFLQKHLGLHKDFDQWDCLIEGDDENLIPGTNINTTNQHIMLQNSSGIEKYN
PAFAH2 inh = PAFAH2 (human) inhibition; recombinant PAFAH2, FP-rhodamine activity probe, fluorescence polarization; Q99487; inhibition, % at 3.39 µM; 0.99% of 340,000 active;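 active = inhibition above the mean over all tested compounds plus 3 SD, cut at about 30% in these data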;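 note: inhibitors block probe labeling of enzyme so polarization drops; 0% = enzyme with DMSO and 100% = wells lacking PAFAH2 protein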
PAFAH1B2 FP inh = blocks human PAF acetylhydrolase 1b catalytic subunit 2. 1.2% of 340,000 active. inhibition, % at 3.39 µM. recombinant PAFAH1B2, FP-rhodamine activity probe, fluorescence polarization. P68402. AID 492953;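 active = inhibition above the mean of all tested compounds plus 3 SD, cut at about 24% in these data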;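 note: 0% = enzyme with DMSO and 100% = wells lacking PAFAH1B2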
ASAP1 GAP inh = ASAP1 ArfGAP inhibition; ASAP1-stimulated ARF1 GTP hydrolysis, GDP FP detection; 0.19% of 360,000 active; inhibition, % at 16.5 µM; Q9ULH1; in the data active = inhibition above about 25%;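 note: 0% = vehicle with enzyme and substrate and 100% = no enzyme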
ASAP1 inh confirm = confirmation of human ASAP1 inhibitors | shares compounds with ASAP1 GAP inh | ASAP1-stimulated Arf1 GTPase, GDP fluorescence polarization | inhibition, % at 16.5 µM | 37% of 620 active | AID 624431;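 active = mean inhibition over triplicates exceeds the hit threshold derived for the earlier primary screening run, cut at about 25% in these data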
ARFGAP1 inh conf = rat ARFGAP1 inhibition, confirmed; shares compounds with ARFGAP1 inh; ARFGAP1-stimulated ARF1 GTP hydrolysis, GDP tracer FP; inhibition, % at 16.5 µM; 30% of 890 active;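 active = average inhibition over triplicates above the hit cutoff set in the earlier primary screen, cut at about 25% in these data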;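 note: 0% = Arfgap1 plus ARF1-GTP with DMSO and 100% = wells lacking Arfgap1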
An asterisk follows results filed as active; / = no result shown. Shown are actives, neighbours in structure and some others; about 2.8% of the full set was active somewhere.

SMILES | ARFGAP1 inh | PAFAH1B3 inh | pPAFAH inh | PAFAH2 inh | PAFAH1B2 FP inh | ASAP1 GAP inh | ASAP1 inh confirm | ARFGAP1 inh conf
COc1ccc(-n2nc(C(=O)NCC(=O)NCc3ccc(F)cc3)c3ccccc3c2=O)cc1OC | 138.9* | -18.9 | -4.3 | -13.1 | -22.9 | 43.3* | 49.3* | 88.1*
Cc1cc(C(=O)COC(=O)c2n[nH]c3ccccc23)c(C)n1C | 32.8* | 4.7 | 5.9 | 2.5 | 7.2 | 34.3* | 35.2* | 52.2*
COc1ccc(/C=N\NC(=O)c2ccc([N+](=O)[O-])c(C)c2)cc1COc1ccccc1C(N)=O | 78.5* | -40.6 | 3.6 | -17.0 | -30.4 | 47.4* | 87.8* | 122.9*
O=S(=O)(c1ccc2oc(=S)[nH]c2c1)N1CCCCC1 | 9.8 | -4.6 | 6.0 | -1.2 | 6.2 | 0.6 | / | /
Cc1cc([N+](=O)[O-])c(C)cc1-c1ccc(/C=N/NC(=O)Cn2nnnc2N)o1 | 67.0* | -5.3 | 6.4 | -1.9 | -3.4 | 64.6* | 1.0 | 35.1*
Cc1cc(Nc2cc(Cl)nc(Sc3ccc(NC(=O)C4CC4)cc3)n2)n[nH]1 | 18.2 | 10.9 | 6.6 | -1.4 | 9.0 | 29.6* | 22.1 | /
CC(OC(=O)CCN=C1NS(=O)(=O)c2ccccc21)C(=O)Nc1ccc(F)cc1 (centres undefined) | 10.6 | 1.6 | 1.1 | -1.4 | -2.8 | 9.5 | / | /
O=C1C=CN2CCCCC2CC1 (centres undefined) | 2.8 | 4.8 | 2.1 | 5.0 | 0.7 | -2.5 | / | /
CC(=O)OCC1=C(C(=O)O)N2C(=O)C(NC(=O)COc3ccc(F)cc3)C2SC1 (centres undefined) | -12.1 | -2.3 | / | 4.6 | 6.0 | 0.3 | / | /
Cc1ccc(NC(=O)C(OC(=O)c2ccc(NC(N)=O)cc2)c2ccccc2)cc1Cl (centres undefined) | 10.6 | -37.2 | -9.6 | -42.6 | -3.3 | 27.5* | 19.4 | /
Cc1cnc(C(=O)OCC(=O)Nc2cc(S(=O)(=O)N3CCOCC3)ccc2Cl)cn1 | -8.4 | 8.4 | 0.0 | 12.0 | 2.9 | -0.4 | / | /
CS(=O)(=O)N(CC(=O)NCCSc1ccccc1)c1ccc2c(c1)OCO2 | 6.3 | 4.3 | 5.4 | 5.6 | 3.7 | 7.4 | / | /
CCN1CCN(Cc2ccc(NC(=O)c3ccc(C)c(NC(=O)c4c[nH]c5cc(C(F)(F)F)ccc5c4=O)c3)cc2C(F)(F)F)CC1 | 44.8* | -6.9 | -10.2 | -35.7 | -0.9 | 43.2* | 53.1* | 69.9*
Cn1c(N)c(C(=O)COC(=O)CCc2nc3ccccc3s2)c(=O)n(C)c1=O | 3.8 | 5.8 | 0.9 | -2.7 | 2.0 | 31.3* | 3.2 | /
O=C(COC(=O)c1cccnc1Cl)NCC1CCCO1 (centres undefined) | 6.0 | -1.5 | 9.5 | 4.5 | -0.3 | 11.4 | / | /
O=C(CCc1nnc2ccc(N3CCCC3)nn12)Nc1ccc(F)cc1F | 0.0 | 2.9 | 0.4 | 0.4 | 4.3 | -4.2 | / | /
C[n+]1c(-c2ccc(C=NNC(=O)c3ccc(C(=O)NN=Cc4ccc(-c5cn6ccccc6[n+]5C)cc4)cc3)cc2)cn2ccccc21 | 65.9* | 4.0 | / | 3.7 | 4.5 | 41.5* | 50.4* | 90.0*
COc1cccc(-c2onc3ccc(C(=O)/C=C/N(C)C)cc23)c1 | 1.8 | 4.9 | 7.0 | 5.8 | -0.1 | 35.5* | 51.3* | /
O=C(Cn1cncc1-c1ccc([N+](=O)[O-])cc1)Nc1cccc2ccccc12 | 41.3* | -22.0 | 4.8 | -5.7 | -3.4 | 28.3* | 37.2* | 45.7*
C/C(=N\NC(=O)c1cc(C)nc2ccc(C)cc12)c1ccncc1 | -2.0 | 8.6 | / | -5.0 | 0.0 | 1.9 | / | /
Cn1c(=O)c2c(-c3ccccc3)n(-c3ccc(N)cc3)cc2n(C)c1=O | 1.0 | / | / | / | / | 8.4 | / | /
Cc1cccc(NC(=O)Cn2cnc3c(oc4ccccc43)c2=O)c1C | 29.1* | -0.1 | -2.8 | 0.8 | 0.7 | 32.6* | 48.9* | 59.2*
COc1cc(C(=O)NCCNC(=O)c2ccco2)cc(OC)c1OC | -8.5 | 3.4 | / | 11.2 | -2.0 | 3.2 | / | /
O=C(Cc1cn(Cc2ccccc2)c2ccccc12)Nc1ccc(Oc2cccnc2)cc1 | 2.5 | / | / | / | / | -2.4 | / | /
CN(C)c1ccc(C=c2c3ccccc3n3c2cc(-c2ccccc2)[n+]3C)cc1 | 1.8 | 8.9 | / | 7.7 | -16.7 | 9.8 | / | /
SMILES | ARFGAP1 inh | PAFAH1B3 inh | pPAFAH inh | PAFAH2 inh | PAFAH1B2 FP inh | ASAP1 GAP inh | ASAP1 inh confirm | ARFGAP1 inh conf
CC(Oc1ccc(-c2ccccc2)c(F)c1)c1ccn(S(=O)(=O)c2ccc(Cl)cc2)n1 (centres undefined) | 2.7 | -8.0 | 4.8 | 1.2 | -5.3 | 12.0 | / | /
O=c1[nH]c(Nc2ccccc2Cl)cc2ccccc12 | 29.2* | 14.6 | 8.9 | 7.6 | 5.9 | 47.9* | 7.8 | 4.8
O=C(Nc1cccc(-c2cnc3ccccc3n2)c1)c1cccc(NC(=O)c2ccco2)c1 | 100.7* | -20.5 | -16.1 | -36.0 | -19.7 | 101.8* | 90.7* | 126.5*
COc1ccc(/C=N/NC(=O)c2cc3c(ccc4ccccc43)o2)cc1OC | 75.6* | 4.4 | / | -4.2 | 6.3 | 102.1* | 114.9* | 82.0*
COc1cccc(/C=N/NC(=O)N/N=C/c2cccc(OC)c2O)c1O | 63.6* | 7.9 | 6.7 | 10.6 | 2.4 | 31.2* | 81.2* | 94.6*
Cc1ccc(-c2nn(-c3ccccc3)cc2/C=C/C(=O)Nc2nccs2)cc1 | 52.1* | -2.1 | -0.8 | -5.5 | 0.3 | 34.0* | 23.9 | 68.2*
CC1(C)NC(=O)N(CCCOc2ccc(Br)cc2Cl)C1=O | 19.6 | 8.7 | 7.2 | -1.5 | 6.7 | 11.6 | / | /
CCN1CCN(Cc2ccc(NC(=O)c3cc(NC(=O)c4cncc(-c5cccs5)c4)cc(OC)c3)cc2C(F)(F)F)CC1 | 52.0* | / | -39.5 | / | / | 37.4* | 81.6* | 91.6*
O=c1c2ccccc2sn1-c1ccc(S(=O)(=O)N2CCCCC2)cc1 | 7.4 | 7.6 | 10.2 | 4.3 | 8.0 | 25.3* | 8.4 | /
C[C@H](CO)N1C[C@H](C)[C@H](CN(C)C(=O)c2cc(-c3ccccc3)on2)OCc2cnnn2CCCC1=O | -7.8 | / | / | / | / | -9.0 | / | /
CCCNc1c(NS(=O)(=O)c2ccc3c(c2)CCCC3)c(=O)oc2ccccc12 | / | 7.0 | 8.5 | 17.7 | -0.7 | / | / | /
COc1ccc(OC)c(C(C(=O)NC2CCCCC2)N(Cc2ccco2)C(=O)c2ccccn2)c1 (centres undefined) | 2.3 | 3.6 | 1.4 | 2.1 | 5.3 | 26.4* | -1.2 | /
CCNC(=O)c1cc2c(c(-c3cccc(-c4cccnc4)c3)n1)[C@H](CCO)N(S(C)(=O)=O)C2 | -6.5 | / | / | / | / | 10.9 | / | /
C[C@H](CO)N1C[C@H](C)[C@H](CN(C)S(=O)(=O)c2cccc(F)c2)Oc2ncc(-c3cccc(C(=O)N(C)C)c3)cc2C1=O | 5.9 | / | / | / | / | -1.2 | / | /
Cc1cc(C)c(C)c(S(=O)(=O)N2CCC(C(=O)OCC(=O)N3c4ccccc4NC(=O)C3(C)C)CC2)c1C | 7.2 | 6.9 | 5.3 | 2.6 | -0.2 | -0.8 | / | /
